From PubChem
AP ELISA ortho = orthogonal test for alternative complement pathway inhibitors; Human serum alternative complement pathway, LPS-coated ELISA, C3 deposition; tested in compound mixtures; inhibition, % at 5 µM; 62,000 tested, 0.08% active; AID 1235;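 active = inhibition above 30% in each of the two pooled mixtures holding the compound, so the lower value exceeds 30%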
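Test system – human serum alternative complement pathway, C3 deposition on LPS-coated wells · Buffer or medium – diluted human serum in Mg2+-EGTA GVB++ · Compound dosing – 5 µM each compound, pools of ten, 50 µM per pool · Schedule – 1 h serum-compound exposure at 37 °C · Measured by – Anti-C3 ELISA, OD 450 nm · Read-out basis – percent inhibition of C3 deposition onto LPS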
HePTP inh = blocks human HePTP tyrosine phosphatase; P35236; recombinant HePTP phosphatase activity, OD absorbance; inhibition, % at 20 µM; 110,000 tested, 0.64% active; AID 521; in the data active = inhibition above about 50%; inconclusive = no clear call, values can overlap the other calls
FXIa mix inh = inhibitors of human coagulation factor XIa, pooled mixtures. P03951. purified FXIa, fluorogenic substrate. inhibition, % at 5 µM. 62,000 tested, 0.19% active. AID 680;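 also: each value is inhibition by a whole ten-compound pool holding the compound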
FXIIa inh mix = blocks human factor XIIa in pooled compound mixtures | P00748 | purified FXIIa, fluorogenic substrate | inhibition, % at 5 µM | 62,000 tested, 0.2% active | AID 684
Target sequence (P00748 20-372 limits assumed): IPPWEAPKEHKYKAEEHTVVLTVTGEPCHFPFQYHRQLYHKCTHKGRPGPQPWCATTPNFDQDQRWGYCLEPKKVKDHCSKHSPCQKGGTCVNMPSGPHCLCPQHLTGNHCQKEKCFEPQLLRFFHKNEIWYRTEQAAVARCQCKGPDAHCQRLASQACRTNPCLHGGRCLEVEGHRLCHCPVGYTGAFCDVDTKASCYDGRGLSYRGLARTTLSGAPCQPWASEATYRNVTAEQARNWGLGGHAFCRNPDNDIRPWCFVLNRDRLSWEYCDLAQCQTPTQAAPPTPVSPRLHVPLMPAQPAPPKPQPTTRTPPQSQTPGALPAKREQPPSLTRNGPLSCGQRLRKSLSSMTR
Target sequence (P00748 373-615 limits assumed): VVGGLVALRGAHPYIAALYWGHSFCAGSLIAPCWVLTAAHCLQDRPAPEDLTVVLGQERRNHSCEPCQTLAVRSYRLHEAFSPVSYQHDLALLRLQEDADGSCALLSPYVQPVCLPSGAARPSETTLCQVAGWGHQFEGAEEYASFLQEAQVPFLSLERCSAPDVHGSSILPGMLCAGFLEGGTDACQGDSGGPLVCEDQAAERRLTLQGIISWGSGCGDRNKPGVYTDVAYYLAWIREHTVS
BAP1 inh = inhibitors of human BAP1 deubiquitinase | 72,000 tested, 0.48% active | Q92560 | calls only at 20 µM | AID 436 | recombinant BAP1, Ub-AMC hydrolysis fluorescence kinetic; active compounds read low;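 active = activity remaining at or below 50% of control, provided the compound also passes the data quality filters; inactive = the rest, including low values that fail the filters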
BAP1 inh conf = BAP1 (human) enzyme inhibition, confirmed. shares compounds with BAP1 inh. purified BAP1, Ub-ethyl ester hydrolysis, HPLC; active compounds read low. % of control activity, % at 20 µM. 310 tested, 8% active. AID 753;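 active = percent of control activity at or below 60%; inconclusive = HPLC trace unusable from injection failure or solvent front hiding peaks; inactive = the rest, plus ubiquitin peak ratio over a set limit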
Each line names hits and unclear results; the compound was inactive in the other large screens (follow-up assays come after a bar, where shown). Only some compounds are listed: those with a hit (about 1% of all), similar ones and a draw of the others. Rule as the data show it, unless noted: active = inhibition above about 20% (passing the limit was not always enough); inactive = the rest.

Cc1ccc(Oc2cc(C)nc(-c3ccccc3O)n2)cc1	none
Cc1nc(SCC(=O)Nc2ccc3c(c2)OCCO3)c2oc3ccccc3c2n1	none (no result: BAP1 inh)
CS(C)=C1C(=O)NC(=O)N(c2ccccc2)C1=O	none (no result: AP ELISA ortho, FXIa mix inh, FXIIa inh mix, BAP1 inh)
O=C(Nc1ccc(F)cc1F)c1cc2n(n1)C(C(F)(F)F)C1CCCCC1N2 (stereo unspecified)	BAP1 inh active | BAP1 inh conf inactive
O=C(c1ccco1)[C@@H]1[C@@H]2C(=O)N(c3ccc(Br)cc3)C(=O)[C@@H]2C2c3ccccc3C=CN21 (stereo partly specified)	BAP1 inh active | BAP1 inh conf inactive
Cc1cc2n(n1)C(c1ccco1)Nc1ccccc1-2 (stereo unspecified)	BAP1 inh active | BAP1 inh conf inactive
O=C(CSc1nnc(-c2cc3ccccc3cc2O)n1Cc1ccco1)c1ccc(F)cc1	BAP1 inh active | BAP1 inh conf inactive
O=C(c1ccco1)[C@@H]1[C@@H]2C(=O)N(c3ccc(F)cc3)C(=O)[C@@H]2C2c3ccccc3C=CN21 (stereo partly specified)	none
CCOC(=O)N1CCN(C(=O)c2cccn3c(=O)c4sccc4nc23)CC1	BAP1 inh active | BAP1 inh conf inactive
CCOC(=O)C1Cn2c(nc3c(c2=O)C2(CCCC2)Cc2ccccc2-3)S1 (stereo unspecified)	BAP1 inh active | BAP1 inh conf inactive
Cc1ccc(S(=O)(=O)Nc2c(C)n(C)n(-c3ccccc3)c2=O)cc1[N+](=O)[O-]	none (no result: AP ELISA ortho, FXIa mix inh, FXIIa inh mix, BAP1 inh)
Cc1occc1-c1nnc(SCC(=O)c2ccc(F)cc2)n1Cc1ccco1	none
COc1ccc(Cn2nnnc2CN(Cc2cc3ccc(C)cc3[nH]c2=O)C2CCCC2)cc1	none
CCOc1cc2[nH]c(=O)n(Cc3cccc(OC)c3)c(=O)c2cc1OCC	BAP1 inh active | BAP1 inh conf inactive
CCOC(=O)COc1nc(C)c(Br)c(OC)n1	BAP1 inh active | BAP1 inh conf inactive
CCOC(=O)Cn1nnnc1CN(Cc1ccc(OC)cc1)Cc1cc2cc(CC)ccc2[nH]c1=O	BAP1 inh active | BAP1 inh conf inactive
Cc1cc2n(n1)C(c1ccc(O)cc1)Nc1ccccc1-2 (stereo unspecified)	none
CN=C(Nc1ccc2c(c1)OCO2)SC1CC(=O)N(c2ccc(Cl)cc2)C1=O (stereo unspecified)	none (no result: AP ELISA ortho, FXIa mix inh, FXIIa inh mix, BAP1 inh)
COc1cccc(C(c2nnnn2CCc2ccccc2)N2CCN(c3ccccc3)CC2)c1OC (stereo unspecified)	none
CC1(C)CC(=O)c2cc(C(=O)NC3CCSC3=O)c(=O)n(-c3ccccc3)c2C1 (stereo unspecified)	BAP1 inh active | BAP1 inh conf inactive
O=C(/C(=C\c1ccc(Cl)cc1)c1nc2ccccc2s1)c1ccccc1	none (no result: AP ELISA ortho, FXIa mix inh, FXIIa inh mix, BAP1 inh)
O=C(NCc1ccccn1)Nc1ccc2c(c1)OCO2	BAP1 inh active | BAP1 inh conf inactive
Cc1ccc2cc(CN(Cc3ccc4c(c3)OCO4)Cc3nnnn3Cc3ccco3)c(=O)[nH]c2c1C	BAP1 inh active | BAP1 inh conf inactive
COc1cccc(C2C(C#N)=C(N)OC3=C2C(=O)CC(c2ccco2)C3)c1OCc1ccc(F)cc1 (stereo unspecified)	BAP1 inh active | BAP1 inh conf inactive
COc1ccccc1C(c1nnnn1CCc1ccccc1)N1CCN(c2ccccc2)CC1 (stereo unspecified)	BAP1 inh active | BAP1 inh conf inactive
COc1cc2ccccc2cc1C(=O)Nc1cccc2ccccc12	none (no result: AP ELISA ortho, FXIa mix inh, FXIIa inh mix, BAP1 inh)
CC(C)c1nc(SCC(=O)Nc2cccc(C(F)(F)F)c2)c2c(=O)n(C)c(=O)n(C)c2n1	BAP1 inh active | BAP1 inh conf inactive
O=C(O)Cn1cc(C(=O)c2cccs2)c2ccccc21	BAP1 inh active | BAP1 inh conf inactive
CCOc1ccc2nc(NC(=O)CN3CCC(n4nnc5cc(F)ccc54)CC3)sc2c1	FXIIa inh mix 31, BAP1 inh active | BAP1 inh conf inactive
CCn1c(=O)c2cc(C(=O)N3CCOCC3)sc2c2ccccc21	BAP1 inh active | BAP1 inh conf inactive
COc1cc(NC(=O)c2cc3ccccc3o2)c(OC)cc1Br	BAP1 inh active | BAP1 inh conf inactive
COC(=O)C1=C(NC(=O)c2ccc(C(=O)c3ccccc3)cc2)CCS1	none (no result: AP ELISA ortho, HePTP inh, FXIa mix inh, FXIIa inh mix)
COc1cc(NC(=O)c2cc3ccccc3o2)c(OC)cc1Cl	none
O=C(NCc1ccccn1)c1ccc2c(c1)OCO2	none (no result: AP ELISA ortho, FXIa mix inh, FXIIa inh mix, BAP1 inh)
Clc1ccc(OCc2cn3cccnc3n2)cc1	none (no result: AP ELISA ortho, HePTP inh, FXIa mix inh, FXIIa inh mix)
COc1cccc(-n2c(O)c(C3=c4cc(Br)ccc4=NC3=O)sc2=S)c1	none (no result: AP ELISA ortho, FXIa mix inh, FXIIa inh mix, BAP1 inh)
CC(=O)Cc1oc2ccc(O)cc2c1[N+](=O)[O-]	none (no result: AP ELISA ortho, FXIa mix inh, FXIIa inh mix, BAP1 inh)
COc1ccc(OC)c(NC(=O)c2c(NC(=O)CNCc3ccco3)sc3c2CCC3)c1	none
CC1CCc2nc(NC(=O)c3ccc(S(=O)(=O)N4CCOCC4)cc3)sc2C1 (stereo unspecified)	none (no result: AP ELISA ortho, HePTP inh, FXIa mix inh, FXIIa inh mix)
CCc1nc(SCC(=O)Nc2ccc3c(c2)OCCO3)c2oc3ccccc3c2n1	BAP1 inh active | BAP1 inh conf inconclusive
Cc1cc(OCc2ccc(F)cc2)nc(-c2ccccc2O)n1	BAP1 inh active | BAP1 inh conf inactive
c1ccc(-n2cnnc2SCc2nc3ccccc3s2)cc1	BAP1 inh active | BAP1 inh conf inactive
COCCn1nnnc1C(c1cc2cc(C)ccc2[nH]c1=O)N1CCCCCC1 (stereo unspecified)	none
CCn1c(=O)c2cc(C(=O)N3CCCC3)sc2c2ccccc21	none (not shown: BAP1 inh)
Cc1ccc2[nH]c(=O)c(C(c3nnnn3CCc3ccccc3)N3CCOCC3)cc2c1 (stereo unspecified)	BAP1 inh active | BAP1 inh conf inactive
C=CCn1c(-c2cc(OC)c(OC)c(OC)c2)n[nH]c1=S	BAP1 inh active | BAP1 inh conf inactive
CCOc1ccc(N2Cc3ccccc3C2)cc1	BAP1 inh active | BAP1 inh conf inactive
O=C(O)c1ccc(NC2=NS(=O)(=O)c3ccccc32)cc1	none (no result: AP ELISA ortho, FXIa mix inh, FXIIa inh mix, BAP1 inh)
O=C(COc1ccc([N+](=O)[O-])cc1)Nc1ccccc1O	none (no result: AP ELISA ortho, FXIa mix inh, FXIIa inh mix, BAP1 inh)
COc1ccc(C(c2nnnn2Cc2ccc(F)cc2)N2CCN(c3ccccc3)CC2)cc1 (stereo unspecified)	none
O=C(CC1S/C(=N\N=C\c2cccs2)NC1=O)Nc1ccc(Cl)cc1Cl (stereo unspecified)	none (no result: AP ELISA ortho, FXIa mix inh, FXIIa inh mix, BAP1 inh)
CC(C)c1nc(SCC(=O)Nc2ccc3c(c2)OCCO3)c2c(=O)n(C)c(=O)n(C)c2n1	none
CC1CCc2nc(NC(=O)c3cc(C(C)(C)C)nn3C)sc2C1 (stereo unspecified)	BAP1 inh active | BAP1 inh conf inactive
CCC(C)(C)n1nnnc1CN(Cc1cc2cc(OC)ccc2[nH]c1=O)C1CCCC1	BAP1 inh active | BAP1 inh conf inactive
COc1ccc(Cn2nnnc2C(c2ccccn2)N2CCN(c3cc(Cl)ccc3C)CC2)cc1 (stereo unspecified)	BAP1 inh active | BAP1 inh conf inactive
CC1CCc2sc(NC(=O)c3cc(Cl)ccc3[N+](=O)[O-])c(C#N)c2C1 (stereo unspecified)	none (no result: AP ELISA ortho, HePTP inh, FXIa mix inh, FXIIa inh mix)
